Data reported in ChEMBL document CHEMBL1122205, “Catechol O-methyltransferase. 12. Affinity labeling the active site with the oxidation products of 5,6-dihydroxyindole” (J Med Chem, 1982).

Experiments:
[1] = target: T1, Catechol O-methyltransferase (Rattus norvegicus) (UniProt P22734); assay: Evaluated for its ability to inactivate Catechol O-methyltransferase under aerobic conditions, after 60 min at 37 degree. C; design: concentration or dose not given beside the values
T1 sequence (whole entry): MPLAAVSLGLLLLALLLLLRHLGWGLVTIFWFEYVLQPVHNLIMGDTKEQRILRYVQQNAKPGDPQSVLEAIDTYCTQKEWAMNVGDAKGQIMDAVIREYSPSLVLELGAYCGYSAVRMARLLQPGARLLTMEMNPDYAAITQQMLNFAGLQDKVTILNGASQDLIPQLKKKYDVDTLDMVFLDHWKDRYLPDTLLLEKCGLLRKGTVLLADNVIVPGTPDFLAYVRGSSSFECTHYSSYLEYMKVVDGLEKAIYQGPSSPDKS
How it was run: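 Aerobic preincubation of purified rat liver COMT with inhibitor (0.5 mM), MgCl2 1.20 mM, phosphate buffer pH 7.60 for 60 min at 37 °C. Residual activity versus controls assayed directly after inhibitor addition; duplicate means.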

[2] = target: T2, Catechol O-methyltransferase (Rattus norvegicus, UniProt P22734); assay: (§1) Kinetic constants for the inactivation of Catechol O-methyltransferase by the compound
T2 sequence (P22734 whole entry): T1 sequence (whole entry)

[3] = target: T1, Catechol O-methyltransferase (Rattus norvegicus); assay: Evaluated for its ability to inactivate Catechol O-methyltransferase under anaerobic conditions, after 60 min at 37 degree. C; design: concentration or dose not given beside the values
How it was run: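 Anaerobic variant: preincubation (inhibitor 0.5 mM, MgCl2 1.20 mM, phosphate pH 7.60, purified rat liver COMT, 60 min, 37 °C) in sealed ampules under nitrogen, inhibitor stocks in deoxygenated water, samples withdrawn by syringe and assayed in ampules under nitrogen.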

[4] = target: T1, Catechol O-methyltransferase (Rattus norvegicus); assay: Compound was evaluated for its ability to inactivate Catechol O-methyltransferase after dialysis
How it was run: (§2)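 Purified rat liver COMT preincubated 60 min at 37 °C with inhibitor (0.5 mM), MgCl2 1.20 mM, phosphate buffer pH 7.60. Residual activity relative to unpreincubated controls (dialyzed 24 h for post-dialysis line); duplicate means.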

[5] = target: T1, Catechol O-methyltransferase (Rattus norvegicus); assay: as §1
[6] = target: T1, Catechol O-methyltransferase (Rattus norvegicus); assay: Compound was evaluated for its ability to inactivate Catechol O-methyltransferase before dialysis; how it was run: as §2
[7] = target: T1, Catechol O-methyltransferase (Rattus norvegicus); assay: Kinetic constants for the inactivation of cCatechol O-methyltransferase by the compound

| Structure (SMILES) | residual activity [1] | Ki [2] | residual activity [3] | residual activity [4] | K2 [5] | residual activity [6] | K2 [7] |
| --- | --- | --- | --- | --- | --- | --- | --- |
| NCCc1c[nH]c2cc(O)c(O)cc12 | 0% | 0.328 mM | 89% | 232 c.p.m. | 0.086 min⁻¹ | 242 c.p.m. |  |
| Cc1c(O)c(O)cc2[nH]ccc12 | 0% | 15.2 mM | 81% | 351 c.p.m. |  | 396 c.p.m. | 0.47 min⁻¹ |

More lines, in order of falling Ki [2], values ahead:

| residual activity [1] | Ki [2] | residual activity [3] | residual activity [4] | K2 [5] | residual activity [6] | K2 [7] | Structure (SMILES) |
| --- | --- | --- | --- | --- | --- | --- | --- |
| 4.5% | 7.26 mM | 96% | 212 c.p.m. | 1.12 min⁻¹ | 322 c.p.m. |  | Cc1c(O)c(O)c(C)c2[nH]ccc12 |
| 0% | 3.46 mM | 96% | 228 c.p.m. | 0.55 min⁻¹ | 282 c.p.m. |  | Oc1cc2cc[nH]c2cc1O |
| 0% | 1.14 mM | 84% | 262 c.p.m. | 0.16 min⁻¹ | 277 c.p.m. |  | Cc1c(O)c(O)cc2cc[nH]c12 |
